{
  "source": "ChEMBL document CHEMBL4354843",
  "about": "“Structure-Based Design of a Potent and Selective Covalent Inhibitor for SRC Kinase That Targets a P-Loop Cysteine” (J Med Chem, 2020)",
  "key": {"[1]": {"molecular_target": "Cyclin-dependent kinase 4/cyclin D1 (Homo sapiens) (UniProt P11802+P24385)", "assay": "Binding affinity to wild-type human full length CDK4/cyclinD1 (M1 to E303 residues) expressed in mammalian expression system assessed as residual binding level at 1 uM by Kinomescan method relative to control", "outline": "(§1)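 Active-site-directed KinomeScan competition binding panel covering 468 kinases, compound tested at 1 μM. Each readout is the kinase signal remaining with compound, expressed as a percentage of the DMSO control. […]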"}, "[2]": {"molecular_target": "Tyrosine-protein kinase Tec (Homo sapiens) (UniProt P42680)", "assay": "Binding affinity to wild-type human partial length TEC (L341 to D620 residues) expressed in bacterial expression system assessed as residual binding level at 1 uM by Kinomescan method relative to control"}, "[3]": {"molecular_target": "Ephrin type-A receptor 8 (Homo sapiens) (UniProt P29322)", "assay": "Binding affinity to wild-type human partial length EPHA8 (Q608 to C920 residues) expressed in bacterial expression system assessed as residual binding level at 1 uM by Kinomescan method relative to control", "outline": "(§2)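 Active-site-directed competition binding panel of 468 kinases (KinomeScan), compound at 1 μM. The read-out is kinase remaining bound, given as a percentage of the DMSO control. […]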"}, "[4]": {"molecular_target": "Ribosomal protein S6 kinase alpha-1 (Homo sapiens) (UniProt Q15418)", "assay": "Binding affinity to wild-type human partial length C- terminal RSK1 kinase domain 2 (P360 to L681 residues) expressed in bacterial expression system assessed as residual binding level at 1 uM by Kinomescan method relative to control"}, "[5]": {"molecular_target": "SRSF protein kinase 2 (Homo sapiens) (UniProt P78362)", "assay": "Binding affinity to wild-type human full length SRPK2 (M1 to S686 residues) expressed in bacterial expression system assessed as residual binding level at 1 uM by Kinomescan method relative to control"}, "[6]": {"molecular_target": "Myosin light chain kinase, smooth muscle (Homo sapiens) (UniProt Q15746)", "assay": "Binding affinity to wild-type human full length MYLK (M854 to E1845 residues) expressed in mammalian expression system assessed as residual binding level at 1 uM by Kinomescan method relative to control", "outline": "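Active-site-directed competition binding panel (KinomeScan) covering 468 kinases. Test agent was screened at 1 μM. The read-out is the remaining kinase signal expressed relative to a DMSO control. Scores above 35%, taken as weak binding, were not reported.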"}, "[7]": {"molecular_target": "Interleukin-1 receptor-associated kinase 4 (Homo sapiens) (UniProt Q9NWZ3)", "assay": "Binding affinity to wild-type human partial length IRAK4 (M1 to S460 residues) expressed in mammalian expression system assessed as residual binding level at 1 uM by Kinomescan method relative to control"}, "[8]": {"molecular_target": "Casein kinase II subunit alpha' (Homo sapiens) (UniProt P19784)", "assay": "Binding affinity to wild-type human full length CSNK2A2 (M1 to R350 residues) expressed in mammalian expression system assessed as residual binding level at 1 uM by Kinomescan method relative to control", "outline": "as §1"}, "[9]": {"molecular_target": "Serine/threonine-protein kinase MAK (Homo sapiens) (UniProt P20794)", "assay": "Binding affinity to wild-type human partial length MAK (M1 to P314 residues) expressed in bacterial expression system assessed as residual binding level at 1 uM by Kinomescan method relative to control", "outline": "as §2"}, "[10]": {"molecular_target": "Proto-oncogene tyrosine-protein kinase ROS (Homo sapiens) (UniProt P08922)", "assay": "Binding affinity to wild-type human partial length ROS1 (A1921 to N2240 residues) expressed in bacterial expression system assessed as residual binding level at 1 uM by Kinomescan method relative to control"}, "[11]": {"molecular_target": "Tyrosine-protein kinase FRK (Homo sapiens) (UniProt P42685)", "assay": "Binding affinity to wild-type human partial length FRK (A215 to F503 residues) expressed in bacterial expression system assessed as residual binding level at 1 uM by Kinomescan method relative to control", "outline": "as §2"}, "[12]": {"molecular_target": "Rhodopsin kinase GRK1 (Homo sapiens) (UniProt Q15835)", "assay": "Binding affinity to wild-type human full length GRK1 (M1 to S563 residues) expressed in mammalian expression system assessed as residual binding level at 1 uM by Kinomescan method relative to control", "outline": "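KinomeScan, an active site-directed competition binding panel of 468 kinases. The test compound was at 1 μM. The readout is remaining kinase binding as a percentage of the DMSO control. Scores above 35% were treated as weak binding and not listed.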"}, "[13]": {"molecular_target": "Calcium/calmodulin-dependent protein kinase type 1G (Homo sapiens) (UniProt Q96NX5)", "assay": "Binding affinity to wild-type human partial length CAMK1G (M1 to A342 residues) expressed in bacterial expression system assessed as residual binding level at 1 uM by Kinomescan method relative to control"}, "[14]": {"molecular_target": "Ribosomal protein S6 kinase alpha-2 (Homo sapiens) (UniProt Q15349)", "assay": "Binding affinity to wild-type human partial length N- terminal RSK3 kinase domain 1 (M1 to Q385 residues) expressed in bacterial expression system assessed as residual binding level at 1 uM by Kinomescan method relative to control"}, "[15]": {"molecular_target": "cGMP-dependent protein kinase 1 (Homo sapiens) (UniProt Q13976)", "assay": "Binding affinity to wild-type human partial length PRKG1 (L339 to F686 residues) expressed in bacterial expression system assessed as residual binding level at 1 uM by Kinomescan method relative to control"}, "[16]": {"molecular_target": "Calcium/calmodulin-dependent protein kinase kinase 1 (Homo sapiens) (UniProt Q8N5S9)", "assay": "Binding affinity to wild-type human partial length CAMKK1 (R65 to E414 residues) expressed in bacterial expression system assessed as residual binding level at 1 uM by Kinomescan method relative to control"}, "[17]": {"molecular_target": "Proto-oncogene tyrosine-protein kinase receptor Ret (Homo sapiens) (UniProt P07949)", "assay": "Binding affinity to wild-type human partial length RET (E713 to D1014 residues) expressed in bacterial expression system assessed as residual binding level at 1 uM by Kinomescan method relative to control"}, "[18]": {"molecular_target": "Wee1-like protein kinase (Homo sapiens) (UniProt P30291)", "assay": "Binding affinity to wild-type human partial length WEE1 (M291 to K575 residues) expressed in bacterial expression system assessed as residual binding level at 1 uM by Kinomescan method relative to control"}, "[19]": {"tested_on": "Tyrosine-protein kinase ABL1 (Homo sapiens), P00519 [Y253F]", "assay": "Binding affinity to human phosphorylated ABL1 Y253F mutant (S229 to K512 residues) expressed in mammalian expression system assessed as residual binding level at 1 uM by Kinomescan method relative to control", "outline": "as §1"}, "[20]": {"molecular_target": "Serine/threonine-protein kinase PAK 5 (Homo sapiens) (UniProt Q9P286)", "assay": "Binding affinity to wild-type human partial length PAK7 (Y400 to H719 residues) expressed in bacterial expression system assessed as residual binding level at 1 uM by Kinomescan method relative to control"}, "[21]": {"molecular_target": "Insulin receptor (Homo sapiens) (UniProt P06213)", "assay": "Binding affinity to wild-type human partial length INSR (P997 to E1318 residues) expressed in mammalian expression system assessed as residual binding level at 1 uM by Kinomescan method relative to control"}},
  "data": [
    {"smiles": "C=CC(=O)Nc1ccccc1Nc1nc(Nc2ccc(N3CCN(C)CC3)cc2)ncc1C(=O)Nc1c(C)cccc1Cl", "values": [
      {"measurement": "Activity", "setting": "[1]", "result": 100, "unit": "%"},
      {"measurement": "Activity", "setting": "[2]", "result": 95, "unit": "%"},
      {"measurement": "Activity", "setting": "[3]", "result": 1, "unit": "%"},
      {"measurement": "Activity", "setting": "[4]", "result": 100, "unit": "%"},
      {"measurement": "Activity", "setting": "[5]", "result": 100, "unit": "%"},
      {"measurement": "Activity", "setting": "[6]", "result": 100, "unit": "%"},
      {"measurement": "Activity", "setting": "[7]", "result": 100, "unit": "%"},
      {"measurement": "Activity", "setting": "[8]", "result": 100, "unit": "%"},
      {"measurement": "Activity", "setting": "[9]", "result": 70, "unit": "%"},
      {"measurement": "Activity", "setting": "[10]", "result": 100, "unit": "%"},
      {"measurement": "Activity", "setting": "[11]", "result": 5.1, "unit": "%"},
      {"measurement": "Activity", "setting": "[12]", "result": 69, "unit": "%"},
      {"measurement": "Activity", "setting": "[13]", "result": 100, "unit": "%"},
      {"measurement": "Activity", "setting": "[14]", "result": 100, "unit": "%"},
      {"measurement": "Activity", "setting": "[15]", "result": 100, "unit": "%"},
      {"measurement": "Activity", "setting": "[16]", "result": 100, "unit": "%"},
      {"measurement": "Activity", "setting": "[17]", "result": 100, "unit": "%"},
      {"measurement": "Activity", "setting": "[18]", "result": 100, "unit": "%"},
      {"measurement": "Activity", "setting": "[19]", "result": 0.1, "unit": "%"},
      {"measurement": "Activity", "setting": "[20]", "result": 100, "unit": "%"},
      {"measurement": "Activity", "setting": "[21]", "result": 100, "unit": "%"}
    ]}
  ]
}
